An excerpt weighted towards active compounds, which were near 2.3% of everything screened.
EWS-Fli block: EWS/Fli transcriptional activity inhibition; A673 NR0B1-luciferase reporter, viability-normalised; inhibition, % at 12.6 µM; 0.67% of 350,000 active;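 active means mean inhibition of at least 50% after viability correction, with every replicate also passing that limit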;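 further: firefly luciferase signal divided by Alamar Blue viability fluorescence both relative to DMSO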
PGC1a acetyl inh: modulators of PGC1a acetylation; AID 651687; U2OS PGC1a acetylation, AlphaScreen anti-acetyl-lysine; with virally co-expressed GCN5 acetyltransferase; inhibition, % at 15.6 µM; 0.17% of 350,000 active;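 active means every replicate shows inhibition of at least 40%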;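 further: 0% = neutral control wells and 100% = positive control wells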
HIV Env fusion: HIV envelope-mediated fusion inhibition | 1.1% of 360,000 active | inhibition, % at 12.3 µM | HeLa-JRFL Env/CEM21 cell fusion, luciferase | AID 651610;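 active means mean replicate inhibition score of at least 50 and every replicate individually at or above 50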;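 further: 0% = plate neutral controls and 100% = maraviroc near 300 nM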
F508del corr: correctors of CFTR F508del function in bronchial epithelial cells; CFBE cells, YFP halide quenching; stimulated with forskolin plus potentiator P3; % fluorescence drop versus neutral controls; activity (quench increase), % at 7.58 µM; 0.36% of 350,000 active; AID 720511;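 active means mean added fluorescence quench of at least 8% versus neutral control, with both replicates also reaching 8%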;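 further: cells transiently co-express mutant CFTR-F508del with the halide-sensitive YFP; corrector assay measuring rescue of mutant channel to the surface after 24 h compound exposure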
PAX8 reporter: lowers PAX8-driven luciferase in RMG-I cells; RMG-I TPO-luciferase reporter, SteadyGlo, 24 h; inhibition, % at 12.6 µM; 1.2% of 360,000 active;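 active means mean replicate inhibition at least 60% with every replicate also reaching 60%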;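 further: luciferase light reporting Pax8 driven TPO promoter activity; plate controls were median of neutral control wells for no effect and mitoxantrone controls for full effect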
FN deposit inh: fibronectin deposition inhibition. AH1F fibroblasts, Alexa488-fibronectin deposition fluorescence, overnight. inhibition, % at 12.6 µM. 0.086% of 350,000 active;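 active means mean inhibition across replicates of 30% or more, regardless of how many single replicates reach that level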;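 further: positive control wells lacked labelled fibronectin entirely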
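Assay system: AH1F fibroblasts / Quantity: 10000 cells per well / Medium: DMEM plus 2% serum, read in PBS / Reagent: labelled fibronectin 24 nM / Dosing: single dose, pinned / Times: 1 h cell attachment, overnight exposure to compound and label / Signal: fluorescence, ex 485 nm, em 525 nm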
* hit, by the source's call; ? = inconclusive; · = not tested or not shown; ! = a repeat was not active; [ ] = remark or other dose.

SMILES	EWS-Fli block	PGC1a acetyl inh	HIV Env fusion	F508del corr	PAX8 reporter	FN deposit inh
CC[n+]1c(/C=C/c2c[nH]c3ccccc23)ccc2cc(C)ccc21	30.6	·	-5.8	5.3	75.8*	-117.9
Cc1cccc(CC(=O)Nc2cccnc2)c1	4.3	·	2.4	8.4*	-2.4	-4.0
CC(C)CCCCCCCCCCCCC(=O)NCC(=O)NC1C(O)C(O)C(Nc2ncnc3nc[nH]c23)OC1C(O)CO (stereo unspecified)	·	96*	·	·	·	·
O=C(c1cccc(C(=O)N2CCN(Cc3ccccc3)CC2)c1)N1CCN(Cc2ccccc2)CC1	·	4.7	·	·	·	·
COc1ccc(CN(C)C[C@H]2OCCCC[C@@H](C)Oc3ccc(NS(=O)(=O)c4ccc(OC)cc4)cc3C(=O)N([C@@H](C)CO)C[C@@H]2C)cc1	69.4*	-13.6	-146.9[16.7 µM]	0.2	24.1	-19.9
Cc1ccc(-n2nc3c(=O)n(CC(=O)NCCc4cccs4)nc(C)c3c2C)cc1	·	-12.1	12.2	2.5	37.1	-7.4
N#Cc1ccc(-c2ccc(C3[C@@H]4CN(C(=O)c5ccc6c(c5)OCO6)C[C@H]3N4)cc2)cc1 (stereo partly specified)	-7.8	-7.4	·	2.4	90.9*!	-324.8
CCSc1ncc(Cl)c(C(=O)Nc2ccc(S(=O)(=O)Nc3ncccn3)cc2)n1	-1.6	7.0	9.8	-1.2	-8.6	1.6
CC(C)CNC(=O)c1ccccc1NC(=O)c1ccccc1N(C)S(=O)(=O)c1ccccc1	11.6	4.3	77.8*	1.7	8.3	-9.4
CCN(c1cccc(C)c1)S(=O)(=O)c1ccc(-c2cc(C)no2)s1	55.3*	6.3	7.3	9.2*	27.7	0.7
COc1ccc2ccccc2c1/C=N\NC(=O)c1cccnc1	1.4	-2.9	7.3	-0.2	12.0	-1.4
O=[N+]([O-])c1cc([N+](=O)[O-])c2cc3ccccc3nc2c1	72.0*	·	-45.9	-1.4	27.3	2.5
COc1cccc(S(=O)(=O)N2CC[C@H]3[C@@H](CO)N(C)c4ccc(C#Cc5ccc(F)cc5)cc4[C@H]32)c1	5.4	-7.9	·	1.6	85.2*	16.9
O=C(C[C@H]1CC[C@H]2[C@@H](COC[C@H](O)CN2S(=O)(=O)c2ccccc2)O1)NCc1ccc2c(c1)OCO2	4.4	3.0	·	-1.0	3.7	4.1
C[C@@H]1CCCCO[C@H](CN(C)CC2CCCCC2)[C@H](C)CN([C@@H](C)CO)C(=O)c2cc(NC(=O)Cc3ccccc3)ccc2O1	72.7*	-7.8	-7.9[16.7 µM]	-1.6	-1.1	·
Cc1ccc(S(=O)(=O)N2CCCCC2)cc1NC(=O)Cc1c[nH]c2ccccc12	19.0	·	·	1.6	152.8*	-4.5
CC(NC(=O)c1cc(S(=O)(=O)N(C)C)ccc1N1CCCC1)C1CC2CCC1C2 (stereo unspecified)	2.9	-5.9	71.5*	-3.4	4.2	2.5
CCCC(=O)Nc1ccc2c(c1)C(=O)N(C)C[C@H](OC)[C@H](C)CN(Cc1ccncc1)[C@H](C)CO2	-4.2	20.2	·	1.1	·	-1.5
COc1ccc(-c2ccc3c(c2)[C@@H]2[C@@H](CCN2S(=O)(=O)c2ccc(F)cc2)[C@@H](CO)N3C)cc1	8.9	-18.6	·	5.2	7.4	-7.3
O=C(O)c1ccc(COc2ccc(CO)cc2Cl)cc1	·	8.8	-42.9	·	·	-11.6
COCc1nnc(NC(=O)CCS(=O)(=O)c2ccccc2)s1	-9.1	-9.0	7.3	0.3	66.5*	4.8
CN1C(=O)c2cc(NC(=O)Nc3cccc(Cl)c3)ccc2OC[C@H]2O[C@@H](CC(=O)O)CC[C@@H]21	1.6	5.6	5.3[16.7 µM]	-1.0	-6.8	-18.1
O=C(CN1CCOCC1)N1CC(=O)N2[C@H](CO)[C@@H](c3ccc(/C=C/c4ccccc4)cc3)[C@@H]2C1	-3.4	-2.2	·	1.4	-2.0	·
COc1ccc(-c2cc(NC=O)c3ncc(-c4ccc(OC)c(OC)c4)n3c2)cc1	?	-5.7	-211.1	8.4*	6.3	21.8
Cc1ccc(C(=O)C(C)N(C(=O)c2ccc(Cl)cc2Cl)N2C(=O)CCCC2=O)cc1 (stereo unspecified)	4.0	·	-9.1	-3.7	8.3	6.5
SMILES	EWS-Fli block	PGC1a acetyl inh	HIV Env fusion	F508del corr	PAX8 reporter	FN deposit inh
O=C1N[C@@H](c2ccccc2)COCc2cn(nn2)CC[C@@H](Cc2ccc(C(F)(F)F)cc2)C(=O)N[C@@H](c2ccccc2)COCc2cn(nn2)CC[C@H]1Cc1ccc(C(F)(F)F)cc1	·	·	·	·	·	-5.8
C[C@H]1CN([C@@H](C)CO)C(=O)Cc2cc(NC(=O)Nc3ccc4c(c3)OCO4)ccc2O[C@H]1CN(C)S(=O)(=O)c1ccc(F)cc1	52.9*	-0.1	-11.4[16.7 µM]	-0.1	·	-0.3
Cc1ccc(S(=O)(=O)N2CCCCC2)cc1NC(=O)Cn1c(=O)cnc2ccccc21	-10.8	7.7	59.1*	2.7	-0.4	3.7
Cc1ccc(C(=O)Nc2ccc(CC(=O)O)cc2)o1	·	·	-19.3	·	·	-6.0
COc1ccccc1-c1ccc2c(c1)[C@H]1[C@H](CCN1S(=O)(=O)c1cccc(F)c1)[C@@H](CO)N2	2.8	-14.1	·	0.7	23.8	-7.7
O=C1CCCC2=C1C(c1ccc(Cl)cc1)C1C(=O)c3ccccc3C1=N2 (stereo unspecified)	·	-47.3	59.5*	·	·	1.3
O=C1CCCC2=C1C(c1ccccc1)C1C(=O)c3ccccc3C1=N2 (stereo unspecified)	·	·	30.4	·	26.3	-14.8
COc1ccccc1N(C)S(=O)(=O)c1ccc(C(=O)Nc2nccs2)cc1	-10.5	1.9	·	26.6*	6.8	5.7
C[C@H](CO)N1C[C@H](C)[C@H](CN(C)Cc2ccc(Cl)c(Cl)c2)Oc2ccc(NC(=O)Nc3ccc(F)cc3)cc2CC1=O	-2.0	-6.9	12.4[16.7 µM]	1.2	5.8	8.1
COCCn1c(SC(C)C(=O)Nc2ncc(Cl)cc2Cl)nc2ccccc21 (stereo unspecified)	·	43.6*	·	·	·	·
C[C@@H]1CCCCO[C@@H](CN(C)Cc2ccc(C(F)(F)F)cc2)[C@H](C)CN([C@H](C)CO)C(=O)c2cc(NC(=O)Nc3ccc(C(F)(F)F)cc3)ccc2O1	-0.3	6.1	70.2*[16.7 µM]	2.4	68.5*	-4.9
COC1OC(COCc2ccccc2)C2OC(C)(C)OC2C1O (stereo unspecified)	-6.6	·	7.8	2.3	104.0*	-3.3
O=C(C[C@H]1C[C@H]2c3cc(NC(=O)Nc4ccc(F)cc4)ccc3O[C@H]2[C@H](CO)O1)NC1CCCCC1	-3.1	-2.0	-1.6[16.7 µM]	-2.0	-3.4	-13.2
N=c1c2c(-c3ccccc3)c(-c3ccccc3)n(Cc3ccco3)c2ncn1CCCN1CCOCC1	5.2	-8.6	74.7*	3.2	?	3.9
